Assay outcomes (PubChem)
ABCB6 inh 2 = human ABCB6 transporter inhibition. 360,000 tested, 0.19% active. K562-ABCB6 porphyrin accumulation, flow cytometry, 1 h; stronger effect = lower value. AID 602162. fluorescence ratio to DMSO, % at 10 µM;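 active = fluorescence ratio to DMSO below 75%, the collection mean minus 3 SD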;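 note: signal is porphyrin accumulated inside mitochondria; 100% equals median channel fluorescence of DMSO control wells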
p97 inhibitor = blocks human p97 ATPase activity; P55072; AID 1481; 220,000 tested, 0.42% active; inhibition, % at 8 µM; recombinant p97 ATPase, Kinase-Glo ATP luminescence, 3 h; in the data active = inhibition above about 15%;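 note: 0% = DMSO vehicle and 100% = wells lacking enzyme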
HSV augment = increases HSV replication in cells. HSV replication augmentation in cells, fold increase. maximum fold increase. 220,000 tested, 0.005% active; in the data active = maximum fold increase above about 1.5; tested in PC3 cells
Rad51 HR inh = blocks human Rad51 in homologous recombination; inhibition, % at 10 µM; hRad51 DNA strand exchange, fluorescence dequenching; AID 1385; 200,000 tested, 0.085% active; Q06609;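 active = inhibition above 40% at the single screening dose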;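 note: 0% = DMSO control wells and 100% = blanks with heterologous ssDNA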
Target sequence (Q06609 whole entry, looked up): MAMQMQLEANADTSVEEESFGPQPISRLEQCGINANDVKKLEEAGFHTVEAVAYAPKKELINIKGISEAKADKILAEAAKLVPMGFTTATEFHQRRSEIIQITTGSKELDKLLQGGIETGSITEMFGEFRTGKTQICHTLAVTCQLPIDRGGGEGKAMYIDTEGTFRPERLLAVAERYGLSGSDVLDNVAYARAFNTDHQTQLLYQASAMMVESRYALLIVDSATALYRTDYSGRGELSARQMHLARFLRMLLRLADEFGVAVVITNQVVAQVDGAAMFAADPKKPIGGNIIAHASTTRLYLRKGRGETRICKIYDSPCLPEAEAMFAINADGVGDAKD
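Test system: preformed human Rad51 ssDNA filaments. Compound dosing: single dose, 10 µM final compound. Incubation: filaments 15 min 37 °C, then compound 30 min. Technique: FRET fluorescence dequenching, excitation 485 nm, emission 520 nm. Read-out basis: percent inhibition from fluorescence, normalised to plate control and blank means. Benchmarks: plate controls and plate blanks.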
ABCB1 block = human ABCB1 inhibition, ABCG2 as counter-screen | inhibition, % at 6.6 µM | 190,000 tested, 0.067% active | AID 1326 | CCRF-Adr cells, JC-1 efflux, flow cytometry; in the data active = inhibition above about 40%;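 note: 0% = vehicle and 100% = reference inhibitor; higher value means more JC-1 retained so stronger ABCB1 efflux block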
ABCG2 inh = inhibitors of human ABCG2 transporter, ABCB1 counter-screen; 190,000 tested, 0.1% active; inhibition, % at 6.6 µM; AID 1325; Q9UNQ0; IgMXP3 cells, JC-1 efflux, flow cytometry;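 active = inhibition above 80%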;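 note: 0% = DMSO and 100% = nicardipine control wells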
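material = IgMXP3 (ABCG2) plus far-red-tagged CCRF-Adr (ABCB1) cells | amount = 3 million cells/mL, equal mix of both lines | also added = JC-1 transporter substrate | dosing = one concentration, 6.6 µM final | schedule = 10 min at 25 °C | measured by = flow cytometric JC-1 green MFI at 530 nm | read-out basis = percent efflux inhibition, scaled nicardipine 100% to DMSO 0%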
ABCB6 inh CP1 = inhibitors of human ABC transporter ABCB6; shares compounds with ABCB6 inh 2; K562-ABCB6 porphyrin accumulation, flow cytometry, 1 h; stronger effect = lower value; ratio response (% of DMSO), % at 10 µM; 700 tested, under 10 active; AID 602430;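 active = repeat-averaged ratio response below 75% of DMSO, the collection mean minus 3 SD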;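 note: median porphyrin fluorescence at 575 nm with 488 nm excitation from mitochondria; lower ratio means less porphyrin signal so ABCB6 inhibition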
The depositor's hits bear a star; i = inactive; . = no result given. Hits are enriched below; roughly 0.55% of the tested compounds scored in any of these assays.

SMILES	ABCB6 inh 2	p97 inhibitor	HSV augment	Rad51 HR inh	ABCB1 block	ABCG2 inh	ABCB6 inh CP1
CC(Oc1ccc(Cl)cc1Cl)c1ccnc2nc(N3CCOCC3)nn12 (centres undefined)	74*	0	i	16	1	8	99
COc1ccccc1N(C)S(=O)(=O)c1ccc(C(=O)N2CCCC(C(F)(F)F)C2)cc1 (centres undefined)	74*	.	.	.	.	.	102
COc1ccccc1Oc1ncnc2c1oc1ccccc12	69*	-1	i	-4	0	2	100
CC(C)CN(C(=O)CCC(=O)OCC(=O)N(C)c1ccccc1)c1c(N)n(CC(C)C)c(=O)[nH]c1=O	100	.	.	.	.	.	102
CCOC(=O)c1sc(NC(=O)C(CC)Sc2nnc3c4ccccc4n(C(C)C)c3n2)nc1C (centres undefined)	93	-2	i	-3	-2	-3	.
O=C(c1ccc(COc2ccc(Br)cc2)o1)N1N=C(C(F)F)CC1(O)C(F)F (centres undefined)	94	1	i	5	0	2	100
CCCCN(C(C)=O)c1c(CC)nc2ccc(C(=O)NCCOc3ccc(OC)cc3)cn12	98	.	.	.	.	.	.
Cc1cccc(NC(=O)CN2CCN(C(=O)c3c(C)nn(Cc4ccccc4)c3C)CC2)c1C	56*	.	.	.	.	.	100
C[C@@H]1CN([C@H](C)CO)C(=O)CCCn2nncc2CO[C@@H]1CN(C)S(C)(=O)=O	100	.	.	.	.	.	.
Cc1ccc(OCC(=O)Nc2ccncc2)cc1C	74*	.	.	.	.	.	99
Cc1c(C(c2cccc([N+](=O)[O-])c2O)c2c(C)n(C)n(-c3ccccc3)c2=O)c(=O)n(-c2ccccc2)n1C	102	-2	i	0	0	1	.
Cc1cccc(CS(=O)(=O)c2ncc(Cl)c(C(=O)NCc3ccc4c(c3)OCO4)n2)c1	97	.	.	.	.	.	.
CN1c2ccccc2C(C)(C)C12C=Nc1c(ccc3ccccc13)O2 (centres undefined)	103	-1	i	5	-3	-4	.
CCOC(=O)c1ccc(NC(=O)c2nc[nH]c2C(=O)N[C@@H](C)CO)cc1	105	.	.	.	.	.	.
O=C(Nc1ccc2c(c1)OCO2)C1Cc2c(-c3ccc4c(c3)OCO4)ccnc2O1 (centres undefined)	93	.	.	.	.	.	.
COc1ccc(S(=O)(=O)Nc2nc3c(s2)C(=O)CC(C)(C)C3)cc1	97	.	.	.	.	.	.
Cc1ccccc1CC(=O)Nc1ccc2c(c1)c(=O)n(C)n2-c1cccs1	93	.	.	.	.	.	.
COC(=O)c1ccc(CSc2nc3ccc(Cl)cc3[nH]2)o1	92	5	i	2	1	5	.
CN[C@H](C)C(=O)NC[C@H]1O[C@@H](n2cc(C)c(=O)[nH]c2=O)C[C@@H]1O	103	.	.	.	.	.	.
O=c1c2c(nc(NCCO)n1CC1CCCCC1)-c1ccccc1CC21CCCC1	61*	-2	i	9	0	0	100
Clc1nnc(NC2CCCCC2)c(Cl)c1Cl	97	.	.	.	.	.	.
COc1ccc(C(=O)NCC(C)NC(=O)c2ccc(OC)cc2)cc1 (centres undefined)	100	.	.	.	.	.	.
CC1CCN(C(=O)CN2C(=O)NC(C)(c3ccc4ccccc4c3)C2=O)CC1 (centres undefined)	98	.	.	.	.	.	.
Cc1ccc(C(O)c2ncc(-c3ccccc3Cl)[nH]2)cc1F (centres undefined)	95	.	.	.	.	.	.
CCn1c(SCC(=O)N2CCCc3ccccc32)nnc1-c1c[nH]c2ccccc12	101	2	i	3	2	16	.
Cc1nn(CC(=O)NC2CCCCC2)c(C)c1[N+](=O)[O-]	94	.	.	.	.	.	.
